# Experimental data from ChEMBL document CHEMBL3352462, “Aldosterone synthase inhibitors as promising treatments for mineralocorticoid dependent cardiovascular and renal diseases” (J Med Chem, 2014).
# pIC50: −log10 of the molar value.
# Key:
# [1] = Tmax in sodium depleted healthy human; settings: in vivo
# [2] = Elimination half life in sodium depleted healthy human; settings: in vivo
# [3] = test system: Rattus norvegicus; experiment: Decrease in aldosterone level Wistar rat plasma at 4 mg/kg, po measured after 2 hrs by radioimmunoassay; assay type: functional
# [4] = test system: Rattus norvegicus; experiment: Decrease in myocardial fibrosis in SHR rat at 1.2 mg/kg/day, po; settings: Myocardium, read-out: INH
# [5] = species on record: Homo sapiens; experiment: Selectivity ratio of IC50 for human CYP11B1 to IC50 for human CYP11B2
# Method in brief: (§1)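 Whole-cell assay in V79MZ (Chinese hamster lung fibroblast) cells stably expressing human CYP11B2; a parallel line stably expressing human CYP11B1 gives the counter-target IC50. Selectivity is expressed as the CYP11B1/CYP11B2 IC50 ratio.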
# [6] = target: T1, Cytochrome P450 1A2 (Homo sapiens, UniProt P05177); experiment: Inhibition of CYP1A2 (unknown origin); assay type: ADME
# T1 sequence (P05177 whole entry): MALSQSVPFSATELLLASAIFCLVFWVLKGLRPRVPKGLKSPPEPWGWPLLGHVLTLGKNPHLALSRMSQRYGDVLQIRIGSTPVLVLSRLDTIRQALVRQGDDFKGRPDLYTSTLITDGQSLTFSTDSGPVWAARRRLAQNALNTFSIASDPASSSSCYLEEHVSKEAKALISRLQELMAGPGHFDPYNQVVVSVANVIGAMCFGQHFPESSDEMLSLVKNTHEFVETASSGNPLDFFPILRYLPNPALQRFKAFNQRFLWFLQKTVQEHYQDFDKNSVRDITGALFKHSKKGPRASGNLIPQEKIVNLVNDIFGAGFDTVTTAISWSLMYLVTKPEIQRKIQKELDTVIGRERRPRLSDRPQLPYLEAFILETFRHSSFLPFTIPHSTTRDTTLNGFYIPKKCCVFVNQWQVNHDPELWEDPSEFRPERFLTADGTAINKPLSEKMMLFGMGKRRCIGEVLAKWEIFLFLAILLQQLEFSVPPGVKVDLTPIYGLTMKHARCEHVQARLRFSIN
# [7] = target: T2, Cytochrome P450 11B2, mitochondrial (Homo sapiens, UniProt P19099); experiment: Inhibition of human aldosterone synthase
# T2 sequence (P19099 whole entry): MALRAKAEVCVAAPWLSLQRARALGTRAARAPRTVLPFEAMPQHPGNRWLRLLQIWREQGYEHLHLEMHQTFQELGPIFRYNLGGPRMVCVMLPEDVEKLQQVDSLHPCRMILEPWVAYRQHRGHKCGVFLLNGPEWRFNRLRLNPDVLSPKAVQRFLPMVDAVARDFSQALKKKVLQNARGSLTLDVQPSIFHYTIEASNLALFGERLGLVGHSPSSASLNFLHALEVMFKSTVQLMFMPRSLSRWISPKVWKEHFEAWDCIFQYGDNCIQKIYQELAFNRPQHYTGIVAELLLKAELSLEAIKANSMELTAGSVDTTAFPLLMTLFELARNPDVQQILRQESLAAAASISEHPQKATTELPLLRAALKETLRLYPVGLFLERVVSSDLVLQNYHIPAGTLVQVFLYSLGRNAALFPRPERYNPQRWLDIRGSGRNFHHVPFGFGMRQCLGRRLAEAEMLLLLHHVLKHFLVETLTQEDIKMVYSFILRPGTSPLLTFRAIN
# [8] = target: T3, Cytochrome P450 11B1, mitochondrial (Homo sapiens, UniProt P15538); experiment: Inhibition of human CYP11B1 expressed in NCI-H295R cells at 100 nM; assay type: cell-based
# T3 sequence (P15538 whole entry): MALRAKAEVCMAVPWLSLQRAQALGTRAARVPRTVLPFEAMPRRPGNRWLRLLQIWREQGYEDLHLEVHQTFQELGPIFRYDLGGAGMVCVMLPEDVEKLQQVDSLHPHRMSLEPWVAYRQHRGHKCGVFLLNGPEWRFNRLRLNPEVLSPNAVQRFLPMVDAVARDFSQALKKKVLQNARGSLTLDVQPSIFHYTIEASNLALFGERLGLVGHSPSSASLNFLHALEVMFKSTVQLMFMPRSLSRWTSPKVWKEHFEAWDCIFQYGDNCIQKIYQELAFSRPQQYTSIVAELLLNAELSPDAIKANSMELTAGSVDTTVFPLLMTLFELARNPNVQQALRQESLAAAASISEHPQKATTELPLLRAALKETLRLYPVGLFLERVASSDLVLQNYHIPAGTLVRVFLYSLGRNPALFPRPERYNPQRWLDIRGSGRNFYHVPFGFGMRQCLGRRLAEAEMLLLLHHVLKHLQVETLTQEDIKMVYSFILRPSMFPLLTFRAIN
# [9] = target: T2, Cytochrome P450 11B2, mitochondrial; experiment: Inhibition of human CYP11B2 expressed in NCI-H295R cells assessed as reduction in aldosterone formation; assay type: cell-based
# [10] = target: T2, Cytochrome P450 11B2, mitochondrial; experiment: Inhibition of human aldosterone synthase by cell based assay
# [11] = test system: Rattus norvegicus; experiment: Decrease in corticosterone level Wistar rat plasma at 4 mg/kg, po measured after 2 hrs by radioimmunoassay; assay type: functional
# [12] = target: T4, Cytochrome P450 11B2, mitochondrial (Rattus norvegicus, UniProt P30099); experiment: Inhibition of aldosterone synthase in rat adrenal assessed as decrease in aldosterone level at 100 uM
# T4 sequence (P30099 whole entry): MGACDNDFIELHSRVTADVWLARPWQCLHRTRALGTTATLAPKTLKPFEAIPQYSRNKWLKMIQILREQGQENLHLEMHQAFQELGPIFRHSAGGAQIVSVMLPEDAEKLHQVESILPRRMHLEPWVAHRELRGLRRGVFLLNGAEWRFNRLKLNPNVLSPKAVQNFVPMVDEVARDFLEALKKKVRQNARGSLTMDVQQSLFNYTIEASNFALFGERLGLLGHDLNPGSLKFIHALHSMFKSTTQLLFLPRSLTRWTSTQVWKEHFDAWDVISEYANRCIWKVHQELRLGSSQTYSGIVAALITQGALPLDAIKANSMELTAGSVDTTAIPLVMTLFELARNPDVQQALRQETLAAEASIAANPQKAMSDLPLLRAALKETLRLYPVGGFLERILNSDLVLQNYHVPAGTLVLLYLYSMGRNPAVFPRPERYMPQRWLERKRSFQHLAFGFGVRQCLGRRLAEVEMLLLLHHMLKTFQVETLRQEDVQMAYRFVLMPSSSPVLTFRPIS
# [13] = target: T4, Cytochrome P450 11B2, mitochondrial; experiment: Inhibition of aldosterone synthase in rat adrenal assessed as decrease in 18-OH-corticosterone level at 100 uM
# [14] = target: T2, Cytochrome P450 11B2, mitochondrial; experiment: Inhibition of human aldosterone synthase in homogenized rat glomerulosa tissue
# [15] = target: T2, Cytochrome P450 11B2, mitochondrial; experiment: Inhibition of human aldosterone synthase expressed in V79 MZ cells assessed as inhibition of aldosterone synthesis; assay type: cell-based, V79MZ
# [16] = target: T2, Cytochrome P450 11B2, mitochondrial; experiment: Inhibition of human aldosterone synthase expressed in V79 MZ cells; assay type: cell-based, V79MZ; method in brief: as §1
# [17] = target: T2, Cytochrome P450 11B2, mitochondrial; experiment: Inhibition of human CYP11B2 expressed in G402 cells; assay type: cell-based, G-402
# [18] = species on record: Homo sapiens; experiment: Decrease in diastolic blood pressure in hypertension patient at 50 mg, bid for 8 weeks; assay type: functional, Artery
# [19] = species on record: Homo sapiens; experiment: Increase in aldosterone level in sodium depleted healthy human urine; assay type: functional
# [20] = species on record: Homo sapiens; experiment: Increase in aldosterone level in primary aldosteronism patient plasma at 50 mg, bid for 31 days; assay type: functional
# [21] = species on record: Homo sapiens; experiment: Increase in aldosterone level in sodium depleted healthy human plasma; assay type: functional
structure (smiles),measurement,setting,value
N#Cc1ccc([C@H]2CCc3cncn32)c(F)c1 [OSILODROSTAT],Tmax,[1],1 h
same,half-life,[2],4 h
CSc1ccc(C2CCCn3cncc32)cc1 (stereo not drawn),inhibition in vivo at 4 mg/kg,[3],62%
N#Cc1ccc([C@H]2CCCc3cncn32)cc1 [DEXFADROSTAT],inhibition in vivo at 1.2 mg/kg/day,[4],50%
c1cncc(C2CCCCCCC2)c1,Ratio IC50,[5],50
same,pIC50,[6],< 4.00
CCOC(=O)c1cncn1C1c2ccccc2C(=O)OC1(C)C (stereo not drawn),pIC50,[7],8.52
same,inhibition at 0.1 µM,[8],94%
Cn1c(=O)oc2cc(-c3cncc(C(O)C(F)(F)F)c3)ccc21 (stereo not drawn),pIC50,[9],8.85
COc1cccc2c1CCC1C(c3cnc[nH]3)C21 (stereo not drawn),Ratio IC50,[5],2
same,pIC50,[10],7.39
CCS(=O)(=O)NCc1cncc(-c2c(C)c3ccccc3n2C)c1,Ratio IC50,[5],322
N#Cc1ccc2c(c1)C1(CCC2)OCCn2cncc21 (stereo not drawn),inhibition in vivo at 4 mg/kg,[11],15%
same,inhibition in vivo at 4 mg/kg,[3],82%
CC(=O)S[C@@H]1CC2=CC(=O)C=C[C@]2(C)[C@H]2CC[C@@]3(C)[C@@H]([C@@H]4C[C@@H]4[C@@]34CCC(=O)O4)[C@H]12 [MESPIRENONE],inhibition at 100 µM,[12],> 40%
same,inhibition at 100 µM,[13],> 40%
Cc1ccncc1-c1cc(F)c2c(c1)CCc1nnc(C)n1-2,Ratio IC50,[5],421
c1ccc2c(-c3cccc4cncn34)cccc2c1,pIC50,[14],7.30
CC(O)c1c(F)cncc1-c1cc2cc(Cl)c(F)cc2o1 (stereo not drawn),pIC50,[9],8.60
same,Ratio IC50,[5],427
CN[C@@H]1C[C@H]2O[C@@](C)([C@@H]1OC)n1c3ccccc3c3c4c(c5c6ccccc6n2c5c31)C(=O)NC4 [STAUROSPORINE],pIC50,[15],7.96
Cc1cncc(-c2cc3n(n2)CCC(=O)N3)c1,pIC50,[16],8.66
same,Ratio IC50,[5],128
Oc1ccc2c(c1)CC(Cc1ccncc1)C2 (stereo not drawn),Ratio IC50,[5],< 5
same,pIC50,[10],7.23
Cn1c(-c2cncc3ccccc23)nc2ccc(F)c(F)c21,Ratio IC50,[5],> 1000
CC1(C)c2cc(Cl)ccc2C(=O)N1c1cncc(C2CCCN(S(C)(=O)=O)C2)n1 (stereo not drawn),pIC50,[17],8.55
same,Ratio IC50,[5],589
CCS(=O)(=O)N(Cc1cncc(-c2cccc(Cl)c2Cl)c1)C1CC1,pIC50,[9],8.30
COC(=O)[C@@H]1CC2=CC(=O)CC[C@]2(C)[C@@]23O[C@@H]2C[C@@]2(C)[C@@H](CC[C@@]24CCC(=O)O4)[C@H]13 [EPLERENONE],Activity,[18],-7.9 mmHg
same,Activity,[19],88%
same,Activity,[20],89%
same,Activity,[21],38%
